The text below walks through data of ChEMBL document CHEMBL5244263, “Studies on fragment-based design of allosteric inhibitors of human factor XIa” (Bioorg Med Chem, 2020).

The target in test [1] is Prothrombin (Homo sapiens) (UniProt P00734). Kind of test: Inhibition of human thrombin at 500 uM by chromogenic substrate hydrolysis assay.
The target in test [2] is T1, Coagulation factor VII (Homo sapiens) (UniProt P08709).
T1 sequence (whole entry): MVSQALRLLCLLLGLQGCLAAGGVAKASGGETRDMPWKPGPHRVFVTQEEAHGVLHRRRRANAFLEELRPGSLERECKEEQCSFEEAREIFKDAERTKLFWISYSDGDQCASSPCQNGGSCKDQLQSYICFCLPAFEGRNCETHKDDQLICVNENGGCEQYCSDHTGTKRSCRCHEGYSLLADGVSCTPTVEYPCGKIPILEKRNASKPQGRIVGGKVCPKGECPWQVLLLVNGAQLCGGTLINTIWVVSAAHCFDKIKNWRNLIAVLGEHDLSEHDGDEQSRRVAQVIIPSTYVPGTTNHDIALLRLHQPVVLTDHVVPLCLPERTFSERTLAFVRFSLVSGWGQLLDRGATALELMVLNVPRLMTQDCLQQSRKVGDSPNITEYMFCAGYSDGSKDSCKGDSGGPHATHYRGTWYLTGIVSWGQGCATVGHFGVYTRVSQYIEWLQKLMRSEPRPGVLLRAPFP
In words: Inhibition of FVIIa (unknown origin) at 500 uM by chromogenic substrate hydrolysis assay.

In test [3] the target is Coagulation factor IX (Homo sapiens) (UniProt P00740). In words: Inhibition of human FIXa at 500 uM by chromogenic substrate hydrolysis assay.
Chain of Coagulation factor IX (Homo sapiens) (P00740 47-191 limits assumed): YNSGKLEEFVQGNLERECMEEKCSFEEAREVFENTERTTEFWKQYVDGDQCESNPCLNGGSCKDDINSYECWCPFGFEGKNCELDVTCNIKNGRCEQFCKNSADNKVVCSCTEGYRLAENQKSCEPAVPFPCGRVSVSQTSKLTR
Chain of Coagulation factor IX (Homo sapiens) (P00740 227-461 limits assumed): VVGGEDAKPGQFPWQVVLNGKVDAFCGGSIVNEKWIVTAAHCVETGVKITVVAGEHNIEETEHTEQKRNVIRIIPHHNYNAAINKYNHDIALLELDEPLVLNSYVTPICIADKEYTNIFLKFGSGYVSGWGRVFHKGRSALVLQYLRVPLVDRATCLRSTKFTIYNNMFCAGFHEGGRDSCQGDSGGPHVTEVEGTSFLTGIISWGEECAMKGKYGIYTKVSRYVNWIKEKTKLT
Test [4] has as its target Coagulation factor X (Homo sapiens) (UniProt P00742). Kind of test: Inhibition of human FXa using methoxycarbonyl-D-cyclohexylglycyl-Gly-Arg-p-nitroanilide as substrate at 500 uM by chromogenic substrate hydrolysis assay.
For test [5], the target named is Plasma kallikrein (Homo sapiens) (UniProt P03952). In words: Inhibition of Kallikrein in human plasma at 500 uM by chromogenic substrate hydrolysis assay. Type of test: cell-free.
Chain of Plasma kallikrein (Homo sapiens) (P03952 20-390 limits assumed): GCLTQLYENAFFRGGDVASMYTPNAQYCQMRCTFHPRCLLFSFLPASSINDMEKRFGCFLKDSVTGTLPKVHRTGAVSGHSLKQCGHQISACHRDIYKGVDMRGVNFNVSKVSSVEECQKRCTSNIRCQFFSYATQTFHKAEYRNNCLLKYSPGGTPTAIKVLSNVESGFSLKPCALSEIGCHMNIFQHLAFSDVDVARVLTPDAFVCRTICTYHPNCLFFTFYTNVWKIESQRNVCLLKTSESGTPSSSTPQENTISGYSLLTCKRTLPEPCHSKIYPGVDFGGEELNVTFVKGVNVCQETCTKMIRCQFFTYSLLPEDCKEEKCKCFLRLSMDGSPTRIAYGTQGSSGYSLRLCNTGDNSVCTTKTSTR
Chain of Plasma kallikrein (Homo sapiens) (P03952 391-638 limits assumed): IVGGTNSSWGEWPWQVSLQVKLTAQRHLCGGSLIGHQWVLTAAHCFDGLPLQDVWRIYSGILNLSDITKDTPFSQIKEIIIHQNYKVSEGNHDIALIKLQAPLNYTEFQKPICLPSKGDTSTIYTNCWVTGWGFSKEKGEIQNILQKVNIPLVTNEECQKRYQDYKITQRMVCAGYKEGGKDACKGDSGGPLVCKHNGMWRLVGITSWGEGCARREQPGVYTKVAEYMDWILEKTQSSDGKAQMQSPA
Test [6] is filed under the species Bos taurus. In words: Inhibition of bovine trypsin using S-2222 as chromogenic substrate at 500 uM by chromogenic substrate hydrolysis assay.
Test [7] deals with Chymotrypsinogen A (Bos taurus) (UniProt P00766). Kind of test: Inhibition of bovine alpha-chymotrypsin at 500 uM by chromogenic substrate hydrolysis assay.
The species entered for test [8] is Homo sapiens. In words: Inhibition of human FXIa heparin-binding site of A3 domain harboring K252A,K253A,K255A mutant and heparin-binding site of catalytic domain harboring K529A,R530A,R532A,K535A,K539A mutant using S-2366 as chromogenic substrate preincubated with enzyme for 10 mins followed by substrate addition by spectrophotometric analysis relative to control. The procedure, abridged:
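Recombinant hFXIa alanine mutants tested in 50 mM Tris-HCl pH 7.4, 150 mM NaCl, 0.1% PEG8000, 0.02% Tween80. Inhibitor and enzyme incubated 10 min at 37 °C, then S-2366 (345 μM final) added and residual activity read. IC50 and maximal inhibition efficacy (ΔY) obtained by nonlinear dose-response regression.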

Test [9] concerns the target T2, Coagulation factor XI (Homo sapiens, UniProt P03951). In words: Inhibition of human FXIa using S-2366 as chromogenic substrate preincubated with enzyme for 10 mins followed by substrate addition by spectrophotometric analysis.
For test [10], the target named is T2, Coagulation factor XI. In words: Inhibition of human FXIa using S-2366 as chromogenic substrate preincubated with enzyme for 10 mins followed by substrate addition by spectrophotometric analysis relative to control. On the set-up: concentration or dose not given beside the values. The gist of the method: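 hFXIa (0.765 nM final) preincubated with inhibitor or reference solution for 10 min at 37 °C in pH 7.4 buffer (50 mM Tris-HCl, 150 mM NaCl, 0.1% PEG8000, 0.02% Tween80). S-2366 (345 μM final) then added, and residual activity read on a microplate reader.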

The species named for test [11] is Homo sapiens. In words: Selectivity for inhibition of human FXIa over human thrombin.
For test [12], the species on record is Homo sapiens. In words: Selectivity for inhibition of human FXIa over FVIIa (unknown origin).
The species named for test [13] is Homo sapiens. Kind of test: Selectivity for inhibition of human FXIa over human FIXa.
For test [14], the species on record is Homo sapiens. In words: Selectivity for inhibition of human FXIa over human FXa.
The species entered for test [15] is Homo sapiens. Kind of test: Selectivity for inhibition of human FXIa over Kallikrein in human plasma. Type of test: cell-free.
A short description of test [16]: Selectivity for inhibition of human FXIa over bovine trypsin.
Test [17] in a line: Selectivity for inhibition of human FXIa over bovine alpha-chymotrypsin.
Test [18] addresses T2, Coagulation factor XI. In words: Binding affinity to active site dansylated human DEGR-FXIa assessed as hyperbolic interaction by measuring change in fluorescence intensity by fluorescence based analysis. The gist of the method: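 Titration of sulfated QAOs into 250 nM active-site dansylated hFXIa–DEGR in 50 mM Tris-HCl pH 7.4, 150 mM NaCl, 0.1% PEG8000, 37 °C. Emission monitored at 547 nm (excitation 345 nm). ΔFMAX, Hill coefficient n and KD obtained by nonlinear regression, using either the Hill equation or a standard hyperbolic equation. Error ±1 SE.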

For test [19], the target named is T2, Coagulation factor XI. Kind of test: Binding affinity to active site dansylated human DEGR-FXIa assessed as maximal change in fluorescence intensity by fluorescence based analysis. The procedure, abridged:
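Dansyl fluorescence titration: aliquots of sulfated QAO added to 250 nM hFXIa–DEGR in 50 mM Tris-HCl pH 7.4, 150 mM NaCl, 0.1% PEG8000 at 37 °C. Emission read at 547 nm with excitation at 345 nm. ΔFMAX, Hill coefficient and KD come from nonlinear regression fits, using the Hill equation or a standard hyperbolic equation. Error is ±1 SE.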

In test [20] the target is T2, Coagulation factor XI. Kind of test: Binding affinity to active site dansylated human DEGR-FXIa assessed as change in fluorescence intensity by fluorescence based analysis.
Test [21] has as its target Coagulation factor X (Homo sapiens) (UniProt P00742). Kind of test: Inhibition of human FXa using methoxycarbonyl-D-cyclohexylglycyl-Gly-Arg-p-nitroanilide as substrate at >200 uM by chromogenic substrate hydrolysis assay.
The species named for test [22] is Bos taurus. Kind of test: Inhibition of bovine trypsin using S-2222 as chromogenic substrate at >200 uM by chromogenic substrate hydrolysis assay.

Active and inactive are the calls of the source. The rule behind the calls is not given here. A value given as a limit tells only on which side of the number the result lay.

T2 sequence (P03951 19-387 limits assumed): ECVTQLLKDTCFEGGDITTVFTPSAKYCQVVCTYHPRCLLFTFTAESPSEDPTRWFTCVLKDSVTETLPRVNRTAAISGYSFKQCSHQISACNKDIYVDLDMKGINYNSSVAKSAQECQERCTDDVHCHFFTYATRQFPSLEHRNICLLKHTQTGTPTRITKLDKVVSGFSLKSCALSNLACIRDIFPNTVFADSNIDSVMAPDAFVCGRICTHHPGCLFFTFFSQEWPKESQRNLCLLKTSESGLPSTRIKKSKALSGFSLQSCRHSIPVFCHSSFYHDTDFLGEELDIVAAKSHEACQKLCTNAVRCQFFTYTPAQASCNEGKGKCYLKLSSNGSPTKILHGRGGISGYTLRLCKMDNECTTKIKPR
T2 sequence (P03951 388-625 limits assumed): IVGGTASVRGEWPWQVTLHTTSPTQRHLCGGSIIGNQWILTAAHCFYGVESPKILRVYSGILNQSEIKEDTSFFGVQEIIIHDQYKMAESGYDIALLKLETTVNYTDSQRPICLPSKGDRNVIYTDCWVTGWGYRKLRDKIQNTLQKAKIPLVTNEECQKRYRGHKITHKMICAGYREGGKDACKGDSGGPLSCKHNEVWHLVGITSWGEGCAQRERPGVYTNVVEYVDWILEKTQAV
Chain of Coagulation factor X (Homo sapiens) (P00742 41-179 limits assumed): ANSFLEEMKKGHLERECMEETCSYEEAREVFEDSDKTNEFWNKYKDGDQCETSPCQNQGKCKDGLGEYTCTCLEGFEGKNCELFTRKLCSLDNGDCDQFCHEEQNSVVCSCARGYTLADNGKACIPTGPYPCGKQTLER
Chain of Coagulation factor X (Homo sapiens) (P00742 235-488 limits assumed): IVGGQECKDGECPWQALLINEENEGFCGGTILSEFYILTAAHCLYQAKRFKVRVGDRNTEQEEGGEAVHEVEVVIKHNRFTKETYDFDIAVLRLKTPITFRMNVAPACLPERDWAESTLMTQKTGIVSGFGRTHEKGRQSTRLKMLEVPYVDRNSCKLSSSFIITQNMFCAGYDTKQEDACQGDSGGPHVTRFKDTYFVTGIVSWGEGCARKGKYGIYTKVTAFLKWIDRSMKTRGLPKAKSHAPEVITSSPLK

For orientation: inhibition means the change of the read-out against control, counted positive when it falls. On to `O=c1c2ccccc2nc(-c2ccc(OS(=O)(=O)O)cc2)n1CCCCCCCCCn1c(-c2ccc(OS(=O)(=O)O)cc2)nc2ccccc2c1=O`, for which the inhibition entry (in test [1]; in [2]; in test [3]; in test [4]; in test [5]; in the test listed under Bos taurus [6]) was “inactive” throughout. Moreover, the inhibition entry in [7] was “inactive”. In the test filed under Homo sapiens [8], the inhibition worked out at 105%.
By IC50 is commonly meant the midpoint of a concentration-inhibition curve. For the molecule `O=c1c2ccccc2nc(-c2cccc(OS(=O)(=O)O)c2)n1CCCCCn1c(-c2cccc(OS(=O)(=O)O)c2)nc2ccccc2c1=O`, on Coagulation factor XI [9], the concentration for half-maximal inhibition (IC50) was 89 µM. Moreover, the inhibition at Coagulation factor XI [10] turned out to be 96%. Also, the inhibition result (in test [1]; in test [2]; in test [3]; in test [4]; in test [5]; in the test listed under Bos taurus [6]) was “inactive” throughout. Further, the inhibition result in test [7] is “inactive”. For the same molecule, the Selectivity ratio (in the test filed under Homo sapiens [11]; in the test listed under Homo sapiens [12]; in the test listed under Homo sapiens [13]; in the test listed under Homo sapiens [14]; in the test filed under Homo sapiens [15]; in test [16]) was more than 63 throughout. Besides, in [17], the Selectivity ratio was more than 63.
As usually defined, the Kd is a measure of binding affinity in units of concentration. As for `O=c1[nH]c(-c2ccc(OS(=O)(=O)O)cc2)nc2ccccc12`, half-maximal inhibition at Coagulation factor XI [9] (IC50) required 375 µM. In addition, at Coagulation factor XI [18], the result was Active. In addition, on Coagulation factor XI [19], the Activity was -34%. Besides, on Coagulation factor XI [20], the Kd was 365 µM.
In the case of `O=c1c2ccccc2nc(-c2cccc(OS(=O)(=O)O)c2)n1Cc1ccc(Cn2c(-c3cccc(OS(=O)(=O)O)c3)nc3ccccc3c2=O)cc1`, it took 248 µM to reach half-maximal inhibition against Coagulation factor XI [9] (IC50). In addition, the inhibition on Coagulation factor XI [10] is 100%. Further, the inhibition result (in test [1]; in test [2]; in [3]; in [4]; in test [5]; in the test listed under Bos taurus [6]) was “inactive” in each case. In addition, the inhibition result in [7] was “inactive”. The Selectivity ratio (in the test filed under Homo sapiens [11]; in the test listed under Homo sapiens [12]; in the test filed under Homo sapiens [13]; in the test filed under Homo sapiens [14]; in the test listed under Homo sapiens [15]; in [16]) was more than 63 each time. The Selectivity ratio in test [17] is more than 63.
The molecule `O=c1c2ccccc2nc(-c2ccc(OS(=O)(=O)O)cc2)n1Cc1cccc(Cn2c(-c3ccc(OS(=O)(=O)O)cc3)nc3ccccc3c2=O)c1` yielded an IC50 at Coagulation factor XI [9] of 76 µM. For the same molecule, the inhibition against Coagulation factor XI [10] came out at 96%. The inhibition result (in [1]; in test [2]; in test [3]; in test [4]; in [5]; in the test listed under Bos taurus [6]) was “inactive” throughout. Further, in test [7], the inhibition result was “inactive”. Further, the Selectivity ratio (in the test filed under Homo sapiens [11]; in the test listed under Homo sapiens [12]; in the test listed under Homo sapiens [13]; in the test filed under Homo sapiens [14]; in the test listed under Homo sapiens [15]; in test [16]) was more than 63 each time. Also, the Selectivity ratio in test [17] was more than 63.
In the case of `O=c1c2ccccc2nc(-c2ccc(OS(=O)(=O)O)cc2)n1CCCCCCCCCCCn1c(-c2ccc(OS(=O)(=O)O)cc2)nc2ccccc2c1=O`, the IC50 at Coagulation factor XI [9] is 14.5 µM. Also, the inhibition against Coagulation factor XI [10] turned out to be 96%. The inhibition entry in [1], in [2], in test [3], in test [5] and in test [7] was “inactive” in each case. The Selectivity ratio was more than 63 in the test filed under Homo sapiens [11]; more than 63 in the test filed under Homo sapiens [12]; more than 63 in the test listed under Homo sapiens [13]; more than 25 in the test filed under Homo sapiens [14]; more than 63 in the test filed under Homo sapiens [15]; more than 25 in [16]. For the same molecule, the Selectivity ratio in test [17] is more than 63. Moreover, the inhibition result (in [21]; in the test filed under Bos taurus [22]) was “Active” in each case.
Molecule `O=c1c2ccccc2nc(-c2ccc(OS(=O)(=O)O)cc2)n1CCCCCCCCCCn1c(-c2ccc(OS(=O)(=O)O)cc2)nc2ccccc2c1=O` displayed an IC50 on Coagulation factor XI [9] of 16.6 µM. For the same molecule, the inhibition at Coagulation factor XI [10] amounted to 95%. Moreover, the inhibition entry in test [1], in [2], in [3], in test [5] and in [7] was “inactive” each time. For the same molecule, the Selectivity ratio was more than 63 in the test listed under Homo sapiens [11]; more than 63 in the test listed under Homo sapiens [12]; more than 63 in the test listed under Homo sapiens [13]; more than 25 in the test filed under Homo sapiens [14]; more than 63 in the test listed under Homo sapiens [15]; more than 25 in [16]. For the same molecule, the Selectivity ratio in test [17] was more than 63. Besides, the inhibition result (in [21]; in the test filed under Bos taurus [22]) was “Active” throughout.
As to `O=c1c2ccccc2nc(-c2ccc(OS(=O)(=O)O)cc2)n1CCCCCCn1c(-c2ccc(OS(=O)(=O)O)cc2)nc2ccccc2c1=O`, the IC50 on Coagulation factor XI [9] stood at 34 µM. Further, on Coagulation factor XI [10], the inhibition stood at 87%. The inhibition result (in [1]; in test [2]; in [3]; in [4]; in [5]; in the test listed under Bos taurus [6]) was “inactive” each time. The inhibition result in test [7] is “inactive”. For the same molecule, the Selectivity ratio (in the test listed under Homo sapiens [11]; in the test listed under Homo sapiens [12]; in the test filed under Homo sapiens [13]; in the test filed under Homo sapiens [14]; in the test listed under Homo sapiens [15]; in [16]) was more than 63 each time. In addition, the Selectivity ratio in test [17] was more than 63.
As for `O=c1c2ccccc2nc(-c2ccc(OS(=O)(=O)O)cc2)n1CCCCCCCCn1c(-c2ccc(OS(=O)(=O)O)cc2)nc2ccccc2c1=O`, at Coagulation factor XI [9], the IC50 worked out at 20 µM. Also, the inhibition against Coagulation factor XI [10] came to 81%. For the same molecule, the inhibition result (in [1]; in test [2]; in test [3]; in test [4]; in test [5]; in the test filed under Bos taurus [6]) was “inactive” each time. Further, in test [7], the inhibition result is “inactive”. The Selectivity ratio (in the test listed under Homo sapiens [11]; in the test listed under Homo sapiens [12]; in the test listed under Homo sapiens [13]; in the test listed under Homo sapiens [14]; in the test filed under Homo sapiens [15]; in test [16]) was more than 63 throughout. Also, the Selectivity ratio in test [17] is more than 63.
